Reference: ChEMBL document CHEMBL1133909, “Piperazine-based CCR5 antagonists as HIV-1 inhibitors. I: 2(S)-methyl piperazine as a key pharmacophore element” (Bioorg Med Chem Lett, 2001)

Experiments:
[1] = target: T1, C-C chemokine receptor type 5 (Homo sapiens, UniProt P51681); test: Inhibition of [125I]-labeled RANTES binding to C-C chemokine receptor type 5
Method in brief: (§1)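 Membranes from CHO cells expressing CCR5 incubated 1 h with 125I-RANTES, with or without compound. Counts averaged. IC50 taken as the amount inhibiting 50% of total 125I-RANTES binding. Ki derived from the binding data. Standard error 10%; assay-to-assay variability 2–3 fold.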

[2] = target: T2, Muscarinic acetylcholine receptor M2 (Homo sapiens, UniProt P08172); test: Affinity for Muscarinic acetylcholine receptor M2
T2 sequence (P08172 whole entry): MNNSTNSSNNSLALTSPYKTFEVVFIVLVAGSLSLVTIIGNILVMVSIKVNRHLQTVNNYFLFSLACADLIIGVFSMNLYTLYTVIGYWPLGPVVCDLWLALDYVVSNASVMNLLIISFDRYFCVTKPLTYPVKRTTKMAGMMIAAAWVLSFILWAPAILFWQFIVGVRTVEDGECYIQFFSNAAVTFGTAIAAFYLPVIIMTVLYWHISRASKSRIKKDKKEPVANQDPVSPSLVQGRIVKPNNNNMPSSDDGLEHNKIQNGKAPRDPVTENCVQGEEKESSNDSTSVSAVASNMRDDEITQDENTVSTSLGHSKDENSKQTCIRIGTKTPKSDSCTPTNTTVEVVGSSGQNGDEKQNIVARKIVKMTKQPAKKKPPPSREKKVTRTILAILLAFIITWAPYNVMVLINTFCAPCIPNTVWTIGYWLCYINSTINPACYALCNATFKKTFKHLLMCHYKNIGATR

[3] = Antiviral activity was measured as inhibition of the growth of primary HIV-1 isolate (US-1) in human peripheral blood mononuclear cells; assay type: functional
[4] = target: T1, C-C chemokine receptor type 5; test: Ability to inhibit [125I]-labeled RANTES binding to C-C chemokine receptor type 5; method in brief: as §1
[5] = target: T1, C-C chemokine receptor type 5; test: Ability to inhibit [125I]-labeled RANTES binding to C-C chemokine receptor type 5 expressed in membrane preparation of CHO cells; assay type: cell membranes; method in brief: as §1

T1 sequence (P51681 whole entry): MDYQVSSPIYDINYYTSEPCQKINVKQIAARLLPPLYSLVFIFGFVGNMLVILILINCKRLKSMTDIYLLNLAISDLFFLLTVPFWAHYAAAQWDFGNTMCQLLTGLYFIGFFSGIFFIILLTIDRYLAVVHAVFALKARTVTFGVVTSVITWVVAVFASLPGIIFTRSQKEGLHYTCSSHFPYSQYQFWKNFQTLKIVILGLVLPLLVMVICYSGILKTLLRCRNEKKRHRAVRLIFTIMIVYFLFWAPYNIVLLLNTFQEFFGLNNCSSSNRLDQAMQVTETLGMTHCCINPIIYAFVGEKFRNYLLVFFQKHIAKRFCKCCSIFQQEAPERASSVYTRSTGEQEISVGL

| SMILES | Ki [1] | Ki [2] | IC50 [3] | IC50 [4] | Ki [5] |
| --- | --- | --- | --- | --- | --- |
| Cc1cccc(C)c1C(=O)N1CCC(N2CCN([C@@H](C)c3ccc(Cc4ccc5c(c4)OCO5)cc3)[C@@H](C)C2)CC1 | 18 nM | 760 nM | 8 nM |  |  |
| C[C@H]1CN(C2CCN(C(=O)c3c(Cl)cccc3Cl)CC2)CCN1[C@@H](C)c1ccc(S(=O)(=O)c2ccc3c(c2)OCO3)cc1 | 49 nM | 270 nM |  |  |  |
| Cc1cccc(C)c1C(=O)N1CCC(N2CCN([C@@H](C)c3ccc(S(=O)(=O)c4ccc5c(c4)OCO5)cc3)[C@H](C)C2)CC1 |  | 0.8 nM |  | 440 nM |  |
| Cc1cccc(C)c1C(=O)N1CCC(N2CCN([C@@H](C)c3ccc(Cc4cccc(Cl)c4)cc3)[C@@H](C)C2)CC1 | 45 nM | > 1400 nM |  |  |  |
| Cc1cccc(C)c1C(=O)N1CCC(N2CCN(Cc3ccc(Cc4ccc5c(c4)OCO5)cc3)CC2)CC1 | 352 nM | 497 nM |  |  |  |
| Cc1cccc(C)c1C(=O)N1CCC(N2CCN(Cc3ccc(Cc4ccc5c(c4)OCO5)cc3)[C@@H](C)C2)CC1 | 44 nM | > 40 nM |  |  |  |
| Cc1cccc(C)c1C(=O)N1CCC(N2CCN(Cc3ccc(S(=O)(=O)c4ccc5c(c4)OCO5)cc3)CC2)CC1 | > 1300 nM | 31 nM |  |  |  |
| C[C@H]1CN(C2CCN(C(=O)c3c(F)cccc3F)CC2)CCN1[C@@H](C)c1ccc(S(=O)(=O)c2ccc3c(c2)OCO3)cc1 | 230 nM | 352 nM |  |  |  |
| Cc1cccc(C)c1C(=O)N1CCC(N2CCN([C@@H](C)c3ccc(S(=O)(=O)c4ccc5c(c4)OCO5)cc3)CC2)CC1 | 442 nM | 1 nM |  |  |  |
| Cc1cccc(C)c1C(=O)N1CCC(N2CCN(Cc3ccc(S(=O)(=O)c4ccc5c(c4)OCO5)cc3)[C@@H](C)C2)CC1 | 74 nM | > 40 nM |  |  |  |
| C[C@H]1CN(C2CCN(C(=O)c3c(N)cccc3Cl)CC2)CCN1[C@@H](C)c1ccc(S(=O)(=O)c2ccc3c(c2)OCO3)cc1 | 32 nM | 100 nM |  |  |  |
| Cc1cccc(N)c1C(=O)N1CCC(N2CCN([C@@H](C)c3ccc(S(=O)(=O)c4ccc5c(c4)OCO5)cc3)[C@@H](C)C2)CC1 |  | 100 nM |  |  | 31 nM |
| Cc1cccc(C)c1C(=O)N1CCC(N2CCN([C@@H](C)c3ccc(S(=O)(=O)c4ccc5c(c4)OCO5)cc3)[C@@H](C)C2)CC1 | 28 nM | 485 nM |  |  |  |
| Cc1ccccc1C(=O)N1CCC(N2CCN([C@@H](C)c3ccc(Cc4ccc5c(c4)OCO5)cc3)[C@@H](C)C2)CC1 |  | 35 nM |  | 90 nM |  |
